Compound activity (PubChem BioAssay)
CD11b adhes inh – inhibitors of human CD11b/CD18 binding to fibrinogen; inhibition, % at 10 µM; K562 CD11b/CD18 adhesion to fibrinogen, ATPlite luminescence; Mn2+ added to activate the integrin; hit rate 0.54% among 93,000;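 active = primary inhibition of 50% or more at 10 µM, then 40% or more on retest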
HIV Rev-RRE inh – inhibitors of HIV-1 Rev-RRE RNA interaction. P05866. Rev peptide-RRE RNA binding, FRET. inhibition, % at 8 µM. hit rate 0.79% among 97,000. AID 704;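 active = inhibition above the screen-wide mean plus 3 SD, cut at about 35% in these data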;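 note: 0% = median DMSO wells and 100% = median Neomycin B control wells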
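assay system = Cy5-tagged RRE RNA duplex with fluorescein-tagged Rev peptide | incubation = 5 + 15 min at 25 °C | also added = labelled Rev peptide | measure = % inhibition of FRET ratio versus controls | benchmarks = DMSO wells as 0% and neomycin B wells as 100% inhibition | measured by = FRET fluorescence readout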
sEH inhibitor – blocks human soluble epoxide hydrolase activity; AID 707; recombinant human sEH enzymatic activity assay; inhibition, % at 2 µM; P34913; hit rate 0.34% among 91,000; in the data active = inhibition above about 80%
Mac1 fbg enh – enhancers of human CD11b/CD18 binding to fibrinogen. P05107+P11215. K562 CD11b/CD18 adhesion to fibrinogen, ATPlite luminescence. activation, % at 10 µM. hit rate 0.07% among 93,000. AID 1499;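 active = 10 µM primary screen giving 50% or more activity, confirmed by 40% or more on retest at that dose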
Smad3 FoxH1 inh – Smad3 (human) transcription factor binding inhibition; P84022; TR-FRET Smad3/Dy647-FoxH1 peptide binding, europium anti-His; inhibition, % at 25 µM; hit rate 0.29% among 88,000; AID 630;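 active = compounds that reduce the energy-transfer binding signal between the protein and its labelled peptide by more than half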;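 note: 0% = Smad3 plus labelled peptide maximal FRET and 100% = peptide-only background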
sEH activator – soluble epoxide hydrolase (human) activation | P34913 | purified human sEH enzymatic activity, activator screen | activation, % at 2 µM | hit rate 0.04% among 91,000 | AID 717; in the data active = activation above about 37%
Active calls of the source: *; . = no result shown; [ ] = dose if it differs, or a comment. Only some compounds are listed: those with a hit (about 1.6% of all), similar ones and a draw of the others.

SMILES	CD11b adhes inh	HIV Rev-RRE inh	sEH inhibitor	Mac1 fbg enh	Smad3 FoxH1 inh	sEH activator
O=C1CC(O)(C(F)(F)F)Oc2c1ccc1ccccc21 (configuration not stated)	90*	8	-4	-7	11	5
N=C(N)CCNC(=O)[C@@H]1CCC(N)=N1	.	.	.	.	2	.
COc1cccc(CN=CC2=C(O)CC(C)(C)CC2=O)c1OC	.	-1	-5	.	.	7
CCN(CC)S(=O)(=O)c1cccc(C(=O)NCCc2ccccc2)c1	.	2	81*	.	-1	-81
N#CCCS(=O)(=O)c1nnnn1-c1ccccc1	8	2	10	-6	-10	-10
O=C(COc1c(F)c(F)c(C(F)(F)F)c(F)c1F)Nc1ccc(N2CCOCC2)c(Cl)c1	17	25	83*	0	10	-83
O=C(Nc1nccs1)c1cc2c(s1)-c1ccccc1OC2	3	-2	.	30	.	.
CCCN1C=CC(=C/C=C(\C#N)C(=O)OCC)C=C1	1	136*[fluorescence artefact?]	9	1	-3	-6
Clc1ccc(OCCSCc2nc3ccccc3[nH]2)cc1	76*	15	3	-12	.	-2
Cc1ccc(Oc2ccc(S(=O)(=O)N3CCOCC3)cc2C(N)=O)c(-n2nc3ccccc3n2)c1	-12	4	-15	4	-6	13
CCCCNc1cc(C)nc(NCc2ccccc2)n1	85*	11	-11	-13	1	14
Cc1ccc(-n2nc3ccc(NC(=O)c4ccc5c(c4)OCO5)cc3n2)cc1	-5	5	10	139*	11	-8
CC(C)[C@@H](C(=O)O)N1C(=O)c2ccccc2C1=O	.	.	.	.	-3	.
c1nc(NCCc2cnc[nH]2)c2[nH]cnc2n1	.	.	.	.	6	.
CCCCC(=O)Nc1ccc2oc(-c3ccncc3)nc2c1	-30	0	44	1	6	-43
Cc1ccccc1COc1ccc(/C(O)=C2/C(=O)C(=O)N(CCCn3ccnc3)C2c2ccco2)cc1 (configuration not stated)	-6	.	.	-1	7	.
Cc1cc(/C=C2\SC(=S)NC2=O)c(C)n1C1CC1	3	65*	-7	-5	.	7
CCCOc1ccc(Cn2cnc3ccccc32)cc1	89*	15	9	-8	6	-9
CCN1/C(=C2\SC(=S)N(Cc3ccccc3)C2=O)Sc2ccccc21	0	.	.	28	.	.
c1ccc(OCCCCn2cnc3ccccc32)cc1	63*	5	0	-9	8	4
CSC(=[SH+])[N-]N=C(c1ccccn1)c1ccccn1.[Cu][Br]	.	.	.	.	8	.
Nc1nc(N)c2[nH]c(CNC3CCC(C(=O)O)CC3)nc2n1 (configuration not stated)	.	.	.	.	4	.
CC(c1nnc(SCC(=O)N2CC(=O)Nc3ccccc32)n1Cc1ccccc1)N(C)C (configuration not stated)	3	-2	8	-1	48	-9
N#C/C(=C/c1ccc(N2CCCCC2)cc1)c1cccc(F)c1	38	.	.	-6	.	.
COc1cc(/C=C(\C#N)c2nc3c(s2)CCCC3)ccc1O	25	72*	-20	-1	.	18
SMILES	CD11b adhes inh	HIV Rev-RRE inh	sEH inhibitor	Mac1 fbg enh	Smad3 FoxH1 inh	sEH activator
C=CCSc1nc2c(N)ncnc2n1[C@H]1O[C@H](CO)[C@@H](O)[C@@H]1O	.	.	.	.	7	.
Cc1ccc(C(=O)/C=C/Nc2cccc(O)c2)cc1	91*	.	.	-11	.	.
COc1ccc2nc(N3CCC(O)CC3)c(C#N)cc2c1	-7	37*	11	0	-4	-12
CN(C)C=Nc1c(Br)cc(Br)c2nonc12	.	68*[fluorescence artefact?]	3	.	1	-4
O=C(CN1CCC(c2nc3ccccc3s2)CC1)NCc1cccs1	100*	12	7	-8	-13	-6
O=C(Nc1ccc2c(c1)OCCO2)NC1CCCCC1	-5	0	89*	-3	5	-89
